# Compound activity deposited in PubChem BioAssay by several laboratories.
# Shown are actives, neighbours in structure and some others; about 1% of the full set was active somewhere.
# NALP3 yeast inh: NALP3 inflammasome inhibitors in reconstituted yeast, primary screen, luminescence, uHTS; Yeast reconstituted NLRP3/ASC/caspase-1, beta-gal luminescence, 24 h; inhibition, % at 10 µM; hit rate 0.39% among 330,000;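 active means inhibition of 50% or more; inactive means inhibition below 50%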;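 further: plate controls were induced DMSO wells for no effect and uninduced yeast grown without galactose for full effect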
# Bfl-1 A1 inh: caspase 3/7 activation in MEF A1-2A-BIM cells, primary screen, A1 inhibitor project, cell-based, luminescence, HTS; Caspase-Glo 3/7 luminescence, 3 h; percent of clofoctol response, vehicle zero; caspase activation, % (test concentration not listed); hit rate 0.066% among 330,000; AID 2462, 2010;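 active means over half of replicate activation scores above 10%, or exactly half above 10 with the replicate mean above 10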
# T cell HTS: modulators of CD8 T cell-vesicle binding, primary screen, mouse 2C CD8+ T cells, flow cytometry | 2C CD8+ T cell-vesicle binding; active compounds read low | response (vesicle binding), % at 7 µM | hit rate 0.068% among 330,000;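 active means response, share of CD8 T cells binding vesicles, and their 90th percentile fluorescence all below set limits, cut at about 80% in these data, passing the limit was not always enough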;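 further: values below 100% mean blocked vesicle binding to the CD8+ T cells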
#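 Material: 2C TCR transgenic mouse naive CD8+ T cells, MACS-purified. Also added: QL9-charged Drosophila Ld/ICAM-1/B7-1 vesicles. Timing: binding 1.5 h at 37 °C. Measured by: high-throughput flow cytometry with anti-B7-1 and anti-CD8 staining. Read-out: percent CD8+ FL2 mean versus row control. Controls: Unloaded micro-vesicles (low), QL9 vesicles with 0.7% DMSO (high).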
# NALP1 inh: NALP1 inflammasome inhibitors in reconstituted yeast, colorimetric, S. cerevisiae, triplicate retest; S. cerevisiae NALP1/ASC/caspase-1 growth, X-gal OD620, 72 h; inhibition, % at 10 µM; hit rate 0.61% among 280,000; in the data active means inhibition mostly above about 24%, no sharp cut-off; inactive means mostly below about 32%
# * = called active by the depositor; i = inactive; . = no result given; ! = not confirmed by another sample.
SMILES,NALP3 yeast inh,Bfl-1 A1 inh,T cell HTS,NALP1 inh
CC(C)CC1C(C#N)=C(N)Oc2n[nH]c(-c3ccccc3)c21 (stereo not given),21,0,44*,-2
CC[n+]1c(/C=C/N(C)c2ccccc2)n(-c2ccccc2)c2ccc(-c3nc4ccccc4s3)cc21,39,1,236,46*
COc1ccc(OC)c(S(=O)(=O)NC(C)c2ccc(-n3ccnc3)cc2)c1 (stereo not given),5,13*,718,.
COc1cc(/C=N/NC(=O)c2ccc(NS(=O)(=O)c3cccs3)cc2)cc(OC)c1O,-8,-1,80*,.
CN(C)CCNC(=O)c1cc2c(s1)-c1ccc(Cl)cc1SC2,-7,1,176,16
CN(CCOC(=O)c1cccc(Br)c1)C(C)(C)C,10,1,490,28*
CC1CCN(c2nc(-c3cccnc3)nc3scc(-c4ccccc4)c23)CC1,4,1,188,38
NC(=O)c1cc2cc(Cl)ccc2o/c1=N/NC(=O)c1cccs1,-4,0,81,-2
CC(=O)Nc1sc2c(c1C#N)CCC(C)C2 (stereo not given),3,0,399,7
CN(C)CCCN(C(=O)CCS(=O)(=O)c1ccccc1)c1nc2cc3c(cc2s1)OCO3,40,2,0,50*
O=c1c(-c2ccco2)[n+]([O-])c2ccccc2n1OCc1ccccc1,14,-1,217,37*
Cc1ccc2nc3c(c(Nc4ccccc4)c2c1)CCC3,23,0,238,41*
COc1ccc([N+](=O)[O-])cc1NC(=O)C(C)Sc1ccccc1 (stereo not given),20,0,0,13
CC(=O)N(c1ccc(C(F)(F)F)cc1)S(=O)(=O)c1ccc(N2C(=O)CCC2=O)cc1,-11,-1,0,32*
O=C(CSc1nc2ccccc2o1)Nc1ccc(N2CCOCC2)cc1,16,1,276,28*
Cc1ccc(C)c(C(=O)CN2C3=NCCCN3c3ccccc32)c1,-8,0,341,33*
CN(C)CCCNS(=O)(=O)c1cc(Cl)c(Cl)cc1Cl,20,1,337,6
COc1cc(C=NNC(=O)c2ccccc2NS(=O)(=O)c2cccs2)cc(OC)c1O,-7,1,153,.
O=C(COC(=O)C1CC2C=CC1C2)NCc1ccc(F)cc1 (stereo not given),14,0,55*,26
CCOC(=O)c1cnc2c(N=Nc3cccc(Cl)c3)c(N)nn2c1N,.,.,.,84*
O=C(CCc1ccccc1)N=C1SC2CS(=O)(=O)CC2N1Cc1ccccc1 (stereo not given),9,0,300,29
CCN(CC)C1CC(=O)N(c2cccc(C)c2)C1=O (stereo not given),22,0,155,90*
Cc1ccc(CNC(=O)c2cccc(-n3cnnn3)c2)cc1,-1,1,535,43*
CCN1CCN(S(=O)(=O)c2ccc(Cl)c(C(=O)N(C)CCOc3ccc(Cl)cc3)c2)CC1,20,1,103,.
CCOC(=O)c1c(N)sc2c(OCC)c(Br)ccc12,24,0,490,4
SMILES,NALP3 yeast inh,Bfl-1 A1 inh,T cell HTS,NALP1 inh
O=C(Nc1ccc(Oc2ccccc2)nc1)C1CCN(Cc2ccccc2)CC1,19,0,461,16
CC(C)(C)c1ccc(OCCNC(=S)Nc2ccccc2)cc1,10,1,206,30*
COc1ccc(-c2csc(NC(=O)c3ccccc3Br)c2C(=O)O)cc1,42,-5,174,11
COc1cc(CNCCc2ccc(S(N)(=O)=O)cc2)ccc1OCC(=O)N1CCCCC1,11,0,79*,12
O=C(Nc1ccc2snnc2c1)N1CCSCC1,-9,0,244,-22
O=C(CCC(=O)c1ccc[nH]1)c1ccc(Cl)cc1,9,-3,319,27*
Cc1ccc(C(=O)Oc2ccccc2N2C(=O)C3CCC(C)CC3C2=O)cc1 (stereo not given),-25,0,419,16
Cc1nn(CC(C)C)c2sc(C(=O)NC3CC(C)(C)NC(C)(C)C3)cc12,9,0,643,9
CC(NCC(O)COC1CCC(C(C)(C)C)CC1)c1ccccc1 (stereo not given),32,0,194,25*
CCOC(=O)N1CCN(Cc2nc3cc(NC(=O)c4ccco4)ccc3n2CC)CC1,-4,0,437,-10
